Calls of active or inactive are those of the source.
Legend:
[1] = molecular target: T1, Aryl hydrocarbon receptor (Homo sapiens, UniProt P35869); assay: Activation of AhR in human HepG2 cells assessed as induction of CYP1A1 mRNA expression at 10 uM after 18 hrs by RT-PCR method; format: ADME, cell-based
T1 sequence (P35869 whole entry): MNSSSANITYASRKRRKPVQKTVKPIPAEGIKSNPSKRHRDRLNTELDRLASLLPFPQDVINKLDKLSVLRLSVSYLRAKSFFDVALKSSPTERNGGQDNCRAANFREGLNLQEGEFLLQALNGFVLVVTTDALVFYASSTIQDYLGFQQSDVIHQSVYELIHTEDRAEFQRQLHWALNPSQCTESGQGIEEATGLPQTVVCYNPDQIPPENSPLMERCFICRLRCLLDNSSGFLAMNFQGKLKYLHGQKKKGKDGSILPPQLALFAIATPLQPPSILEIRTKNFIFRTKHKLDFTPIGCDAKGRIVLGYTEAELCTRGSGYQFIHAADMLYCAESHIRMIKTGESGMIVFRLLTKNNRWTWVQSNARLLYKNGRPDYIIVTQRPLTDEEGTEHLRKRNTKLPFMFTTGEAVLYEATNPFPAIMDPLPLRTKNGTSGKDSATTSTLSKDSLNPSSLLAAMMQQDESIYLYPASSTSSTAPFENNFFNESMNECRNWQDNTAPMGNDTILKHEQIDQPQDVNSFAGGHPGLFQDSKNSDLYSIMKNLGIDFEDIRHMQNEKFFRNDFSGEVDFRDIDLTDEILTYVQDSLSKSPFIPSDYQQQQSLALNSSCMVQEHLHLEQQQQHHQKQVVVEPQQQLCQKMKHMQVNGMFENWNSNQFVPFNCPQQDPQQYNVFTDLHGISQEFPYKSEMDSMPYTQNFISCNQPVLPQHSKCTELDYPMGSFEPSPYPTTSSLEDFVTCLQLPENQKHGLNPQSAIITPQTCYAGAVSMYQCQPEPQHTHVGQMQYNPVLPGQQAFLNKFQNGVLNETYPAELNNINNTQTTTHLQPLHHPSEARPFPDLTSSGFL
In short: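 HepG2 cells seeded at 3x10^5 cells/ml were exposed to compound for 18 h alongside untreated cells and a 3-methylcholanthrene (10 µM) positive control. Total RNA was then extracted for transcript measurement. Three independent experiments were run.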

[2] = molecular target: T2, G-protein coupled receptor 84 (Homo sapiens, UniProt Q9NQS5); assay: Agonist activity at Gi coupled human GPR84 expressed in CHO cells assessed as inhibition of forskolin-induced cAMP accumulation up to 100 uM preincubated for 5 mins followed by forskolin addition measured after 15 mins in presence of [3H]-cAMP by radiometric assay; format: functional, cell-based
In short: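 Concentration-response in CHO-hGPR84 cells. Compound preincubated 5 min, then forskolin 10 µM added for a further 15 min. Maximal forskolin-induced cAMP without agonist set as 100 %. […] Mean ± SEM of 3 independent experiments in duplicate.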

[3] = Stability of the compound in pH 1.2 artificial gastric fluid containing HCl, NaCl and pepsin assessed as parent compound remaining at 100 uM after 2 hrs by HPLC-MS analysis
In short: (§1)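 Stock (2.5 mM in methanol/acetonitrile 1:1) diluted to 100 µM final in water, 0.01 % aqueous ammonia (pH 9), 1 mM NaOH (pH 11), or artificial gastric acid (pepsin, NaCl, HCl; pH 1.2). Incubated at 37 °C up to 24 h, sampled at intervals. Analysed by LC-ESI-MS on C18 at 25 °C with water/2 mM ammonium acetate–acetonitrile gradient.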

[4] = molecular target: G-protein coupled receptor 35 (Homo sapiens) (UniProt Q9HC97); assay: Agonist activity at human GPR35 at 10 uM
[5] = tested on: CHO; assay: Effect on forskolin-induced cAMP accumulation in CHO cells preincubated for 5 mins followed by forskolin addition measured after 15 mins in presence of [3H]-cAMP by radiometric assay; format: ADME, cell-based, Cricetulus griseus; settings: chinese hamster, 0.25 h
In short: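 CHO cells stably expressing human GPR84, or the parent non-transfected CHO line, incubated in HBSS (pH 7.4) at 37 °C with RO-20-1724 (final 40 µM). Forskolin (10 µM) added with or without test compound for 15 min. Cells lysed in hot (90 °C) EDTA/Triton X-100 solution. cAMP measured radiometrically with bovine adrenal binding protein and [³H]cAMP, expressed as % of forskolin-alone response.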

[6] = molecular target: T2, G-protein coupled receptor 84; assay: Agonist activity at Gi coupled human GPR84 expressed in CHO cells assessed as inhibition of forskolin-induced cAMP accumulation after 15 mins in presence of [3H]-cAMP by radiometric assay; format: functional, cell-based
In short: (§2)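 Forskolin (10 µM) added with or without test compound for 15 min. Cells lysed in hot (90 °C) EDTA/Triton X-100 solution. cAMP measured radiometrically with bovine adrenal binding protein and [³H]cAMP, expressed as % of forskolin-alone response.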

[7] = molecular target: T2, G-protein coupled receptor 84; assay: Agonist activity at human GPR84 expressed in CHO cells assessed as beta-arrestin recruitment at 10 uM after 90 mins by beta-galactosidase complementation assay relative to embelin; format: cell-based
In short: (§3)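 CHO cells co-expressing human GPR84–β-galactosidase fragment and β-arrestin–complementary fragment, 20,000 per well. Compounds in DMSO (final ≤1 %) added for 90 min, then detection reagent for 60 min at rt; luminescence read. Three to five independent experiments in duplicate.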

[8] = molecular target: Free fatty acid receptor 1 (Homo sapiens, UniProt O14842); assay: Agonist activity at Gq protein coupled human FFAR1 expressed in human 1321N1 cells assessed as induction of intracellular calcium level at 10 uM measured at 1.2 secs time interval by Fluo-4-AM dye based fluorescence assay; format: functional, cell-based
In short: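 1321N1 astrocytoma cells retrovirally expressing human FFAR1, 50,000 per well, loaded 60 min at rt in dark with 3 µM Fluo-4-AM and 0.06 % Pluronic F-127 in HBSS. Compounds at 10 µM final; antagonist mode uses 30 min preincubation before TUG-424 (final 1 µM). Fluorescence at 520 nm (excitation 485 nm), 90 reads at 1.2 s intervals. Normalized to TUG-424 at 10 µM (agonist) or 1 µM (antagonist).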

[9] = molecular target: T3, Free fatty acid receptor 4 (Homo sapiens) (UniProt Q5NUL3); assay: Agonist activity at human FFAR4 expressed in CHO cells assessed as beta-arrestin recruitment at 10 uM after 90 mins by beta-galactosidase complementation assay; format: cell-based
T3 sequence (whole entry): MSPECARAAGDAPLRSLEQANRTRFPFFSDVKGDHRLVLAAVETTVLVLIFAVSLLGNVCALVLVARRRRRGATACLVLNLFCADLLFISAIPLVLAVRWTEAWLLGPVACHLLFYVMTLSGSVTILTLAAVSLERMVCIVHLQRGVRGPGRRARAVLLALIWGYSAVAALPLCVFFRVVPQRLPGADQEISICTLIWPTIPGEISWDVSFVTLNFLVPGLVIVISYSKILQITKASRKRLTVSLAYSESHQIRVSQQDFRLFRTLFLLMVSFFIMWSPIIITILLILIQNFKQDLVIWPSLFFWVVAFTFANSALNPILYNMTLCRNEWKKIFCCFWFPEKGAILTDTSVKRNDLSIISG
In short: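 Human FFAR4 in CHO β-galactosidase complementation cells, 30,000 per well, serum-free F12 ~4 h before assay; final DMSO 1 %, compounds 10 µM. Agonist mode: 90 min with agonist, then detection 60 min rt dark; luminescence. 3–4 experiments in duplicate.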

[10] = molecular target: T2, G-protein coupled receptor 84; assay: Agonist activity at Gi coupled human GPR84 expressed in CHO cells assessed as inhibition of forskolin-induced cAMP accumulation at 10 uM after 15 mins in presence of [3H]-cAMP by radiometric assay relative to decanoic acid; format: functional, cell-based; in short: as §2
[11] = Stability of the compound in water at 100 uM up to 24 hrs by HPLC-MS analysis; format: physicochemical; settings: buffer; in short: as §1
[12] = molecular target: T1, Aryl hydrocarbon receptor; assay: Activation of AhR in human HepG2 cells assessed as induction of CYP1A1 mRNA expression after 18 hrs by RT-PCR method; format: ADME, cell-based
In short: (§4)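 HepG2 cells (3x10^5 cells/ml) stimulated 18 h with 5 µM or 20 µM test compound or left untreated; 3-methylcholanthrene (10 µM) as positive control. RNA extracted for read-out; three independent experiments.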

[13] = Stability of the compound in pH 1.2 artificial gastric fluid containing HCl, NaCl and pepsin assessed as parent compound remaining at 100 uM after 4 hrs by HPLC-MS analysis; in short: as §1
[14] = Stability of the compound in 1 mM sodium hydroxide solution at 100 uM at pH 11 up to 24 hrs by HPLC-MS analysis; format: physicochemical; settings: buffer, pH 11, 24 h; in short: as §1
[15] = Stability of the compound in 0.01% ammonia solution at 100 uM at pH 9 up to 24 hrs by HPLC-MS analysis; format: physicochemical; settings: buffer, pH 9, 24 h; in short: as §1
[16] = molecular target: T3, Free fatty acid receptor 4 (Homo sapiens); assay: Antagonist activity at human FFAR4 expressed in CHO cells assessed as inhibition of TUG-89-induced beta-arrestin recruitment at 10 uM preincubated for 30 mins followed by TUG-89 addition measured after 90 mins by beta-galactosidase complementation assay; format: cell-based
[17] = Stability of the compound in pH 1.2 artificial gastric fluid containing HCl, NaCl and pepsin assessed as parent compound remaining at 100 uM after 1 hr by HPLC-MS analysis; in short: as §1
[18] = molecular target: T2, G-protein coupled receptor 84; assay: Agonist activity at human GPR84 expressed in CHO cells assessed as beta-arrestin recruitment after 90 mins by beta-galactosidase complementation assay; format: cell-based; in short: as §3
[19] = Stability of the compound in pH 1.2 artificial gastric fluid containing HCl, NaCl and pepsin at 100 uM up to 24 hrs by HPLC-MS analysis; in short: as §1
[20] = molecular target: T1, Aryl hydrocarbon receptor; assay: Activation of AhR in human HepG2 cells assessed as induction of CYP1A1 mRNA expression at 20 uM after 18 hrs by RT-PCR method; format: ADME, cell-based; in short: as §4
[21] = molecular target: T2, G-protein coupled receptor 84; assay: Ratio of EC50 for human GPR84 expressed in CHO cells assessed as beta-arrestin recruitment to EC50 for Gi coupled human GPR84 expressed in CHO cells assessed as inhibition of forskolin-induced cAMP accumulation; format: functional, cell-based
[22] = molecular target: T2, G-protein coupled receptor 84; assay: Antagonist activity at Gi coupled human GPR84 expressed in CHO cells assessed as inhibition of decanoic acid-induced receptor activation at 10 uM; format: cell-based
[23] = molecular target: T2, G-protein coupled receptor 84; assay: Positive allosteric modulation of Gi coupled human GPR84 expressed in CHO cells assessed as potentiation of decanoic acid-induced inhibition of forskolin-induced cAMP accumulation by measuring increase in fold shift in decanoic acid EC50 at 0.1 to 30 uM after 15 mins in presence of [3H]-cAMP by radiometric assay; format: functional, cell-based
[24] = molecular target: T1, Aryl hydrocarbon receptor; assay: Activation of AhR in human HepG2 cells assessed as induction of CYP1A1 mRNA expression at 5 to 20 uM after 18 hrs by RT-PCR method; format: ADME, cell-based; in short: as §4

Chain of G-protein coupled receptor 35 (Homo sapiens) (Q9HC97 whole entry): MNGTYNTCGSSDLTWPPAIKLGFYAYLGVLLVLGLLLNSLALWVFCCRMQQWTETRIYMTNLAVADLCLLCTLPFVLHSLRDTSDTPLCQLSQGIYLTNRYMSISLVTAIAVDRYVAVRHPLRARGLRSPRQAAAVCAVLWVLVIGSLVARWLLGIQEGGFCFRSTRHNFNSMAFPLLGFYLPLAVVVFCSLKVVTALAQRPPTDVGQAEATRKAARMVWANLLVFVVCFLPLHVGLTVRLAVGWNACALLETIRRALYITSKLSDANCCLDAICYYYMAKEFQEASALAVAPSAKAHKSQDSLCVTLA
T2 sequence (Q9NQS5 whole entry): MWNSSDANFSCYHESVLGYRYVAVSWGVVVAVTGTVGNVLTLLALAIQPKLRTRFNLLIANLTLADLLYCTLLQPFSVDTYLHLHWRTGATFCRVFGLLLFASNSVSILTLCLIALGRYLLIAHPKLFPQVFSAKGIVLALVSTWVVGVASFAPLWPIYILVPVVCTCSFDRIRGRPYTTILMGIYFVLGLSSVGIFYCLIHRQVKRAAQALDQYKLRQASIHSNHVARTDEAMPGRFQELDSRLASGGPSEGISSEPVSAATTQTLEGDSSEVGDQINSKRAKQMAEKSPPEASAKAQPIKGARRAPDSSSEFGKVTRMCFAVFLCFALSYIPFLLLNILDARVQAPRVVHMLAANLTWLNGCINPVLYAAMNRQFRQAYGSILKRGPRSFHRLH
Chain of Free fatty acid receptor 1 (O14842 whole entry): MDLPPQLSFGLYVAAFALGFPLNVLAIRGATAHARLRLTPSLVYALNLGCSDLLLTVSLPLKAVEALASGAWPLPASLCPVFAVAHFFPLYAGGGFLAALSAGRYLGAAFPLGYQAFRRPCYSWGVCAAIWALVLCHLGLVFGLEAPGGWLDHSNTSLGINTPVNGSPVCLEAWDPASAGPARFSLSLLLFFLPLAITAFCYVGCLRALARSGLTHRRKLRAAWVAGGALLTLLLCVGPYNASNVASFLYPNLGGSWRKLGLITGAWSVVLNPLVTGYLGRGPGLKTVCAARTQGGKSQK

| Activity [4] | inhibition [6] | Emax [7] | Activity [8] | Activity [9] | Emax [10] | Stability [11] | Stability [14] | Stability [15] | inhibition [16] | EC50 [6] | EC50 [18] | Compound | Activity [5] | Stability [13] | also measured |
| --- | --- | --- | --- | --- | --- | --- | --- | --- | --- | --- | --- | --- | --- | --- | --- |
|  |  | 99% | inactive | inactive | 129% | Stable | Stable | Stable | inactive | 0.113 µM | 6.07 µM | Fc1cccc2c(Cc3c[nH]c4c(F)cccc34)c[nH]c12 |  |  | Stability [19]: Stable |
| inactive | Dose-dependent effect | 125% | inactive | inactive | 117% | Stable | Stable | Stable | inactive | 0.08 µM | 4.33 µM | Fc1ccc2[nH]cc(Cc3c[nH]c4ccc(F)cc34)c2c1 | Non-Toxic | 57% | Activity [20]: Not Active; Ratio EC50 [21]: 54 |
| inactive | Dose-dependent effect | 385% | inactive | inactive | 131% |  |  |  | inactive |  |  | Fc1cc(F)c2[nH]cc(Cc3c[nH]c4c(F)cc(F)cc34)c2c1 | Non-Toxic |  | Activity [24]: Not Active |

More lines, now with the values behind:

| Compound | Activity [4] | inhibition [6] | Emax [7] | Activity [8] | Activity [9] | Emax [10] | Stability [11] | Stability [14] | Stability [15] | inhibition [16] | EC50 [6] | EC50 [18] | Activity [5] | Stability [13] | also measured |
| --- | --- | --- | --- | --- | --- | --- | --- | --- | --- | --- | --- | --- | --- | --- | --- |
| Cc1ccc2cc3c(ccc4ccccc43)c3c2c1CC3 [3-METHYLCHOLANTHRENE] |  |  |  |  |  |  |  |  |  |  |  |  |  |  | Activity [1]: Active; inhibition [2]: inactive |
| c1ccc2c(Cc3c[nH]c4ccccc34)c[nH]c2c1 [ARUNDINE] | inactive | Dose-dependent effect | 60% | inactive | inactive | 125% | Stable | Stable | Stable | inactive |  |  | Non-Toxic | 35% | Stability [3]: 49%; fold change (FC) [10]: 29; Activity [12]: Dose-dependent effect; Stability [17]: 63% |
| CCC(c1c[nH]c2ccccc12)c1c[nH]c2ccccc12 | inactive |  | 67% | inactive | inactive | -24% |  |  |  | inactive | > 10 µM | 2.97 µM |  |  | inhibition [22]: inactive; Activity [23]: inactive |

Reference: ChEMBL document CHEMBL4014307, “Diindolylmethane Derivatives: Potent Agonists of the Immunostimulatory Orphan G Protein-Coupled Receptor GPR84” (J Med Chem, 2017)
